This is an account of results in ChEMBL document CHEMBL1255453, “Affinity of ceftaroline and other beta-lactams for penicillin-binding proteins from Staphylococcus aureus and Streptococcus pneumoniae” (Antimicrob Agents Chemother, 2010).

By IC50 is commonly meant the point on the concentration scale where inhibition reaches its midpoint. As a reminder, the MIC is the lowest concentration that inhibits growth of the organism. High values mean weaker potency, low ones greater potency.

Converted amounts (≈) assume the structure as drawn. A value given as a limit tells only on which side of the number the result lay.

A short description of assay [1]: Binding affinity to methicillin-resistant, vancomycin-intermediate, beta-lactamase-positive Staphylococcus aureus 1287 PBP2 by competitive binding assay.
The subject of assay [2] is Streptococcus pneumoniae. Put plainly: Antibacterial activity against penicillin-susceptible Streptococcus pneumoniae 1076 by macrodilution method. The class given is functional. In a few lines: (§1)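 CLSI broth macrodilution MICs. The S. aureus set is 5 MRSA strains (hVISA, VISA, VRSA) plus 1 MSSA. The S. pneumoniae set is 7 clonally unrelated clinical isolates, categorised by penicillin G against 2006 CLSI M100-S17 criteria (resistant ≥2 μg/ml, susceptible ≤0.06 μg/ml).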

The nature of assay [3]: Binding affinity to against methicillin-, daptomycin-resistant, vancomycin-intermediate, beta-lactamase-positive Staphylococcus aureus 25 PBP1 by competitive binding assay. The gist of the method:
(§2)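 MRSA strain harvested in stationary phase (OD600 >2.00). Membranes prepared by enzymatic lysis, freeze-thaw, sonication and ultracentrifugation, then preincubated with clavulanic acid 1 mg/ml. β-Lactam competition 10 min at 37°C, then Bocillin FL 40 μg/ml, 15 min at 37°C. SDS-PAGE, 520 nm imaging; IC50 = 50% inhibition of Bocillin FL labeling; 3 membrane isolations.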

A short description of assay [4]: Binding affinity to methicillin-resistant, heteroresistant vancomycin-intermediate, beta-lactamase-negative Staphylococcus aureus 873 PBP2 by competitive binding assay.
Assay [5] concerns the target T1, MecA (Staphylococcus aureus, UniProt Q7DHH4).
T1 sequence (Q7DHH4 whole entry): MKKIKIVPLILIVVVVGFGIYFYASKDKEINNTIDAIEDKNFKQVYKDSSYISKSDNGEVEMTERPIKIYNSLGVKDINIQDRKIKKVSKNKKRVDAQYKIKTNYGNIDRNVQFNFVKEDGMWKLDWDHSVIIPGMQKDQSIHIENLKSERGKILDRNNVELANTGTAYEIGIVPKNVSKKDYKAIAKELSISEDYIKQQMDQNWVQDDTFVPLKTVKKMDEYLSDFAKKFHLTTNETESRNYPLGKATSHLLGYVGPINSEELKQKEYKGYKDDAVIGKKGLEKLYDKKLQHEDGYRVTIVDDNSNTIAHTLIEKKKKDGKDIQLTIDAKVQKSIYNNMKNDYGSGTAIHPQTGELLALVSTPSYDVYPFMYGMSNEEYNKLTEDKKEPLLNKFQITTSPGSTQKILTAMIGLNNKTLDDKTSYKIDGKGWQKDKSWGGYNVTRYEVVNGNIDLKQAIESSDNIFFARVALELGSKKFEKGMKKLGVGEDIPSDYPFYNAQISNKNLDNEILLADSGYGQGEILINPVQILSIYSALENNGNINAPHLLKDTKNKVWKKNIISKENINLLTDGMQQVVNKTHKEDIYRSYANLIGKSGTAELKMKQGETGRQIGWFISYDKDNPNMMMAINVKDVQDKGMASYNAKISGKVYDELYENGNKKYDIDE
Briefly: Binding affinity to against methicillin-, daptomycin-resistant, vancomycin-intermediate, beta-lactamase-positive Staphylococcus aureus 25 PBP2a by competitive binding assay. The gist of the method: as §2

The nature of assay [6]: Binding affinity to penicillin-resistant Streptococcus pneumoniae 2527 PBP2A by competitive binding assay. The gist of the method:
(§3)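 Whole pneumococcal cells were grown to OD600 0.3 in Todd-Hewitt broth plus 0.5% yeast extract, then resuspended in 50 mM NaPO4, pH 7.0. Cells at 10^8 to 5 × 10^8 CFU/ml were exposed to β-lactam for 10 min at 37°C, alongside a reference without drug. They were then labeled with 10 μg/ml Bocillin FL for 15 min at 37°C. Proteins were resolved by SDS-PAGE and fluorescence read at 520 nm. IC50 was taken as 50% inhibition of Bocillin FL binding, from 2 experiments.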

The subject of assay [7] is Streptococcus pneumoniae. Put plainly: Antibacterial activity against penicillin-resistant Streptococcus pneumoniae 3413 by macrodilution method. The class given is functional. The gist of the method: as §1
Assay [8] in a line: Binding affinity to methicillin-, vancomycin-susceptible Staphylococcus aureus ATCC 29213 PBP2 by competitive binding assay. In a few lines:
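MSSA grown in brain heart infusion broth and harvested at OD600 0.3–0.4. Lysed with lysozyme, lysostaphin, DNase I, freeze-thaw and sonication; membranes collected at 100,000 × g. Membranes (100 μg protein) incubated with β-lactam 10 min at 37°C, then Bocillin FL 40 μg/ml, 15 min at 37°C. SDS-PAGE, fluorescence at 520 nm. IC50 is 50% inhibition of Bocillin FL binding; 3 membrane isolations.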

Assay [9] addresses T1, MecA. Briefly: Binding affinity to methicillin-resistant, vancomycin-intermediate, beta-lactamase-positive Staphylococcus aureus 1287 PBP2a by competitive binding assay. The gist of the method:
(§4)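 MRSA grown in brain heart infusion and harvested in exponential phase (OD600 0.3–0.4). Membranes prepared by lysozyme/lysostaphin/DNase, freeze-thaw and sonication, then ultracentrifugation. Membranes preincubated with clavulanic acid 1 mg/ml to saturate PBPs other than PBP2a. Then β-lactam 10 min at 37°C and Bocillin FL 40 μg/ml, 15 min at 37°C. SDS-PAGE fluorescence; IC50 = 50% inhibition of Bocillin FL binding; 3 isolations.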

Assay [10] in a line: Binding affinity to methicillin-resistant, heteroresistant vancomycin-intermediate, beta-lactamase-negative Staphylococcus aureus 873 PBP4 by competitive binding assay.
The test system of assay [11] is Streptococcus pneumoniae. Put plainly: Antibacterial activity against penicillin-resistant Streptococcus pneumoniae 2527 by macrodilution method. Format: functional. In a few lines: as §1
For assay [12], the target named is T1, MecA. Put plainly: Binding affinity to methicillin-, linezolid-resistant, vancomycin-intermediate, beta-lactamase-positive Staphylococcus aureus 2149A PBP2a by competitive binding assay. In a few lines: as §4
Assay [13] can be described thus: Binding affinity to methicillin-resistant, vancomycin-intermediate, beta-lactamase-positive Staphylococcus aureus 1287 PBP1 by competitive binding assay.
A short description of assay [14]: Binding affinity to methicillin-resistant, heteroresistant vancomycin-intermediate, beta-lactamase-negative Staphylococcus aureus 873 PBP1 by competitive binding assay.
Assay [15] can be described thus: Binding affinity to methicillin-, linezolid-resistant, vancomycin-intermediate, beta-lactamase-positive Staphylococcus aureus 2149A PBP2 by competitive binding assay.
Assay [16] can be described thus: Binding affinity to penicillin-resistant Streptococcus pneumoniae 2527 PBP1B by competitive binding assay. In a few lines:
as §3

Another assay deals with Staphylococcus aureus. Put plainly: Antibacterial activity against methicillin-, vancomycin-resistant, beta-lactamase-positive Staphylococcus aureus 510 by macrodilution method. Format: functional. The gist of the method: as §1
The subject of assay [17] is Streptococcus pneumoniae. Briefly: Antibacterial activity against penicillin-resistant Streptococcus pneumoniae 1564 by macrodilution method. The class given is functional. In a few lines: as §1
Assay [18] is described as follows: Binding affinity to methicillin-resistant, heteroresistant vancomycin-intermediate, beta-lactamase-negative Staphylococcus aureus 873 PBP3 by competitive binding assay.

`CO/N=C(\C(=O)N[C@@H]1C(=O)N2C(C(=O)O)=C(COC(C)=O)CS[C@H]12)c1csc(N)n1` [CEFOTAXIME]: the half-inhibitory concentration (IC50) in assay [1] was found to be 1 mg/L (≈ 2.2 µM); in assay [3], 16 mg/L (≈ 35.1 µM); in [4], 0.5 mg/L (≈ 1.1 µM); at MecA [5] it was 1.1 µM; in [6], 0.25 mg/L (≈ 0.549 µM); in assay [8] it was 0.25 mg/L (≈ 0.549 µM). Moreover, the half-maximal inhibitory concentration (IC50) is 4.39 µM at MecA [9]; more than 128 mg/L in [10]; more than 281 µM on MecA [12]; 1 mg/L (≈ 2.2 µM) in [13]; 2 mg/L (≈ 4.39 µM) in assay [14]; 1 mg/L (≈ 2.2 µM) in [15]. The IC50 in [16] and in assay [18] was 0.25 mg/L (≈ 0.549 µM) in each case. Also, the MIC with Streptococcus pneumoniae [2] is 0.03 mg/L (≈ 0.0659 µM); with Streptococcus pneumoniae [7] it was 2 mg/L (≈ 4.39 µM); in the assay with Streptococcus pneumoniae [11], 0.015 mg/L (≈ 0.0329 µM); against Staphylococcus aureus, more than 64 mg/L; in the assay on Streptococcus pneumoniae [17] it was 32 mg/L (≈ 70.3 µM).
On to `CO/N=C(\C(=O)N[C@@H]1C(=O)N2C(C(=O)O)=C(CSc3nc(=O)c(O)nn3C)CS[C@H]12)c1csc(N)n1` [CEFTRIAXONE], for which the concentration for half-maximal inhibition (IC50) in assay [1] was 1 mg/L (≈ 1.8 µM); in assay [3] it was 16 mg/L (≈ 28.9 µM); in [4] it was 0.5 mg/L (≈ 0.902 µM); on MecA [5] it was 0.451 µM; in assay [6], 0.25 mg/L (≈ 0.451 µM); in assay [8] it was 0.25 mg/L (≈ 0.451 µM). Also, the IC50 at MecA [9] was 3.61 µM; in [10], more than 128 mg/L; at MecA [12], 3.61 µM; in assay [13] it was 1 mg/L (≈ 1.8 µM); in [14], 2 mg/L (≈ 3.61 µM); in assay [15], 1 mg/L (≈ 1.8 µM). Also, the IC50 is 0.125 mg/L (≈ 0.225 µM) in [16] and 0.25 mg/L (≈ 0.451 µM) in assay [18]. Besides, the minimum inhibitory concentration (MIC) with Streptococcus pneumoniae [2] is 0.03 mg/L (≈ 0.0541 µM); against Streptococcus pneumoniae [7] it was 2 mg/L (≈ 3.61 µM); in the assay on Streptococcus pneumoniae [11] it was 0.03 mg/L (≈ 0.0541 µM); with Staphylococcus aureus it was more than 64 mg/L; with Streptococcus pneumoniae [17], 32 mg/L (≈ 57.7 µM).
In the case of `CC1(C)S[C@@H]2[C@H](NC(=O)Cc3ccccc3)C(=O)N2[C@H]1C(=O)O` [PENICILLIN G], the IC50 in assay [1] was 4 mg/L (≈ 12 µM); in assay [3], 0.5 mg/L (≈ 1.5 µM); in [4], 0.5 mg/L (≈ 1.5 µM); at MecA [5], 12 µM; in assay [8] it was 8 mg/L (≈ 23.9 µM); at MecA [9], 12 µM. In addition, the IC50 in [10] is more than 128 mg/L; at MecA [12], 5.98 µM; in [13], 4 mg/L (≈ 12 µM); in assay [14], 0.5 mg/L (≈ 1.5 µM); in [15], more than 128 mg/L; in assay [18] it was 0.03 mg/L (≈ 0.0897 µM). Moreover, the minimal inhibitory concentration (MIC) against Streptococcus pneumoniae [2] was found to be 0.03 mg/L (≈ 0.0897 µM); in the assay with Streptococcus pneumoniae [7] it was 4 mg/L (≈ 12 µM); in the assay with Streptococcus pneumoniae [11] it was 2 mg/L (≈ 5.98 µM); against Staphylococcus aureus, 32 mg/L (≈ 95.7 µM); in the assay on Streptococcus pneumoniae [17], 16 mg/L (≈ 47.8 µM).
